ChEMBL document CHEMBL1139836, “Development of orally bioavailable and CNS penetrant biphenylaminocyclopropane carboxamide bradykinin B1 receptor antagonists” (J Med Chem, 2007)
Activity calls are given as the source filed them.

Tests used:
Rhesus monkey = assay: Antidepressor effect in iv dosed rhesus monkey measured as blockade of DAK-induced blood pressure response; format: functional, Macaca mulatta
Outline: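 Conscious rhesus monkeys primed with LPS 20 µg/kg iv and given 2 h equilibration. Baseline depressor response to des-Arg10-kallidin 0.3 µg/kg iv measured twice. Antagonist given as rising iv bolus doses of 3, 10, 30 and 100 µg/kg, each 5 min before a DAK challenge, with the fall in mean arterial pressure recorded. Plasma sampled 2 min after each dose. Crossover against vehicle, n = 3.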

B1 bradykinin receptor [1] = target: T1, B1 bradykinin receptor (Homo sapiens, UniProt P46663); assay: Plasma concentration in hB1 knock-in-mouse at 6 mg/kg, po after 1 hr; format: ADME, organism-based; design: dose 6 mg/kg, route oral
T1 sequence (P46663 whole entry): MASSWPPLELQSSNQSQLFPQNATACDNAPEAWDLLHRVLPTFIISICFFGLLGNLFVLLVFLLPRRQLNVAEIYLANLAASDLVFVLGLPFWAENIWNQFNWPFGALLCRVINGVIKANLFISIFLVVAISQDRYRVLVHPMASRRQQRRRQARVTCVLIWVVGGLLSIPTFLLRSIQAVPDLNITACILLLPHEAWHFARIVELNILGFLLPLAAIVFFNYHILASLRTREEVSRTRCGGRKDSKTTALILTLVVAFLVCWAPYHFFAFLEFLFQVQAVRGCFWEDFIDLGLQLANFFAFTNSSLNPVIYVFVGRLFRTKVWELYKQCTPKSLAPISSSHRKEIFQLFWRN
Outline: (§1)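 hB1 knock-in mice with CFA paw inflammation, dosed po at 6, 20 or 60 mg/kg in 0.5% methylcellulose with 10 mg/mL malic acid, pH 4. Plasma collected 60 min after dosing, following behavioural testing.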

B1 bradykinin receptor [2] = target: T1, B1 bradykinin receptor; assay: Plasma concentration in hB1 knock-in-mouse at 20 mg/kg, po after 1 hr; format: ADME, organism-based; design: dose 20 mg/kg, route oral; outline: as §1
B1 bradykinin receptor [3] = target: T1, B1 bradykinin receptor; assay: Plasma concentration in hB1 knock-in-mouse at 60 mg/kg, po after 1 hr; format: ADME, organism-based; design: dose 60 mg/kg, route oral; outline: as §1
Liver microsomes [4] = assay: Stability in rat liver microsomes; format: ADME, Microsome
[5] = Stability in dog liver microsomes; format: ADME, Canis lupus familiaris, Microsome
[6] = Stability in monkey liver microsomes; format: ADME, Macaca mulatta, Microsome; conditions: rhesus monkey
Liver microsomes [7] = assay: Stability in human liver microsomes; format: ADME, Microsome
[8] = Stability in rat hepatocytes; format: ADME, cell-based, Hepatocyte
[9] = Stability in monkey hepatocytes; format: ADME, cell-based, Macaca mulatta, Hepatocyte; conditions: rhesus monkey
[10] = Stability in human hepatocytes; format: ADME, cell-based, Hepatocyte
Mus musculus [11] = assay: Effect on complete Freund's adjuvant-induced hypersensitivity in mouse at 6 mg/kg, po; format: functional, organism-based; design: dose 6 mg/kg
Outline: (§2)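 Humanized B1 knock-in mice and wild-type mice, 8-13 weeks old. Injected intraplantar with 30 µL of 50% CFA; 24 h later tested for von Frey tactile threshold (Dixon up-down). Then dosed po at 6, 20 or 60 mg/kg or vehicle (0.5% methylcellulose with 10 mg/mL malic acid, pH 4, 10 mL/kg). Paw withdrawal threshold read at 60 min. Two-way repeated-measures ANOVA with Tukey test.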

Mus musculus [12] = assay: Effect on complete Freund's adjuvant-induced hypersensitivity in mouse at 20 mg/kg, po; format: functional, organism-based; design: dose 20 mg/kg; outline: as §2
Mus musculus [13] = assay: Effect on complete Freund's adjuvant-induced hypersensitivity in mouse at 60 mg/kg, po; format: functional, organism-based; design: dose 60 mg/kg; outline: as §2
[14] = target: T2, B1 bradykinin receptor (Homo sapiens) (UniProt P46663); assay: Reversal of complete Freund's adjuvant-induced hyperalgesia in orally dosed hB1 knock-in-mouse; format: functional, organism-based; outline: as §2
T2 sequence (whole entry): T1 sequence (P46663 whole entry)

[15] = Oral bioavailability in Sprague-Dawley rat at 10 mg/kg, po and 2 mg/kg, iv; format: ADME, organism-based; conditions: in vivo
Outline: (§3)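 Sprague-Dawley rats, n = 3, dosed orally at 10 mg/kg and iv at 2 mg/kg. F% from oral versus iv exposure; half-life in hours, clearance in mL/min/kg.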

[16] = Half life in Sprague-Dawley rat at 10 mg/kg, po and 2 mg/kg, iv; format: ADME, organism-based; conditions: in vivo; outline: as §3
[17] = Clearance in Sprague-Dawley rat at 10 mg/kg, po and 2 mg/kg, iv; format: ADME, organism-based; conditions: in vivo; outline: as §3
[18] = Oral bioavailability in Mongrel dog at 3 mg/kg, po and 1 mg/kg, iv; format: ADME, organism-based, Canis lupus familiaris; conditions: in vivo
Outline: (§4)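 Mongrel dogs, n = 2, dosed orally at 3 mg/kg and iv at 1 mg/kg. F%, half-life in hours, clearance in mL/min/kg.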

[19] = Half life in Mongrel dog at 3 mg/kg, po and 1 mg/kg, iv; format: ADME, organism-based, Canis lupus familiaris; conditions: in vivo; outline: as §4
[20] = Clearance in Mongrel dog at 3 mg/kg, po and 1 mg/kg, iv; format: ADME, organism-based, Canis lupus familiaris; conditions: in vivo; outline: as §4
[21] = Oral bioavailability in rhesus monkey at 3 mg/kg, po and 1 mg/kg, iv; format: ADME, organism-based, Macaca mulatta; conditions: in vivo
Outline: (§5)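 Rhesus monkeys, n = 2, dosed orally at 3 mg/kg and iv at 1 mg/kg. F%, half-life in hours, clearance in mL/min/kg.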

[22] = Half life in rhesus monkey at 3 mg/kg, po and 1 mg/kg, iv; format: ADME, organism-based, Macaca mulatta; conditions: in vivo; outline: as §5
[23] = Clearance in rhesus monkey at 3 mg/kg, po and 1 mg/kg, iv; format: ADME, organism-based, Macaca mulatta; conditions: in vivo; outline: as §5
[24] = Ratio of drug level in brain against plasma in African green monkey at 2 mg/kg, iv; conditions: read-out: BPR

- concentration at 1 h (B1 bradykinin receptor [1]): 1 µM
- concentration at 1 h (B1 bradykinin receptor [2]): 3.5 µM
- concentration at 1 h (B1 bradykinin receptor [3]): 5 µM
- Stability (Liver microsomes [4]): Stable
- Stability [5]: Stable
- Stability [6]: Stable
- Stability (Liver microsomes [7]): Stable
- Stability [8]: Stable
- Stability [9]: Stable
- Stability [10]: Stable
- ED50 [14]: 9.76 mg/kg
- bioavailability [15]: 34%
- half-life [16]: 0.4 h
- clearance [17]: 40 mL/min/kg
- bioavailability [18]: 33%
- half-life [19]: 1.8 h
- clearance [20]: 9 mL/min/kg
- bioavailability [21]: 31%
- half-life [22]: 1.7 h
- clearance [23]: 13 mL/min/kg
- Kp [24]: 0.4
Structure (SMILES): COC(=O)c1c(Cl)cccc1-c1ccc([C@@H](C)NC(=O)C2(NC(=O)C(F)(F)F)CC2)c(F)c1 [MK0686]
- AD90 (Rhesus monkey): 0.047 mg/kg
- Activity (Mus musculus [11]): inactive
- Activity (Mus musculus [12]): inactive
- Activity (Mus musculus [13]): inactive
